Measurements of several laboratories.
Compare with care: the assays were run in different laboratories.
Target: Tau-tubulin kinase 1 (TTBK1, Homo sapiens, UniProt Q5TCY1)
Read-out: enzyme activity
Action: inhibitor

Cc1sc(C(=O)NC2COC2)cc1-n1cc(NC(=O)Nc2c(F)cccc2Cl)cn1  remaining activity (10 µM): 113%
COc1cc(Nc2cnc(C#N)c(O[C@H](C)CN(C)C)n2)ncc1-c1cnn(C)c1  remaining activity (radiometric; 1 µM): 98%
COc1cc(Cl)c(C(=O)N[C@@H](CN[C@H]2CC[C@@H](N)CC2)Cc2ccc(C#N)cc2)cc1-c1ccc(CN[C@H](C)c2ccc(C)cc2)o1  remaining activity (1 µM): 99%
Cc1ccc(C(=O)NCc2ccsc2)cc1C#Cc1cn(C(C)C)c2ncnc(N)c12  activity vs control (1 µM): 104%
CN1CC(Oc2cnc(C#N)cc2-c2ccn3nc(NC(=O)C4CC4)cc3c2)C1  inhibition (1 µM): 1%
CC(C)(O)[C@H]1CC[C@H](Nc2ccc3ncc(-c4cccc(C(F)(F)F)c4)n3n2)CC1  remaining activity (1 µM): 95.8%
COc1cc(/C=C/C(=O)CC(=O)/C=C/c2ccc(O)c(OC)c2)ccc1O  activity vs control (1 µM): 102%
O=C(Nc1cnn(-c2csc(C(=O)NC3COC3)c2)c1)Nc1c(F)cccc1Cl  remaining activity (5 µM): 82.3%
